Results taken from ChEMBL document CHEMBL2029252, “Pharmacophore-based small molecule CXCR4 ligands” (Bioorg Med Chem Lett, 2012).
Active and inactive are the calls of the source. The calls are words filed in the database; no cut-off is given here.

Tests used:
[1] = molecular target: C-X-C chemokine receptor type 4 (Homo sapiens) (UniProt P61073); assay: Displacement of [125I]-CXCL12 from CXCR4 expressed in human Jurkat cells at 10 uM relative to T140; type: cell-based
Outline: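 Competition for [125I]-CXCL12 binding to Jurkat cells, test compounds at 10 µM. Percent inhibition expressed relative to that given by the reference peptide T140, set at 100%.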

[2] = Cytotoxicity against human MT4 cells assessed as reduction of cell viability; type: cell-based
[3] = system: Human immunodeficiency virus 1; assay: Antiviral activity against X4-tropic HIV1 NL4.3 infected in human MT4 cells assessed as protection from virus-induced cytopathogenicity; type: functional, organism-based; details: Human immunodeficiency virus 1, NL4.3, MT4
Outline: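 MT-4 cells infected with X4 HIV-1 strain NL4-3; readout is protection from virus-induced cytopathogenicity. EC50 = concentration giving 50% protection, mean of at least three independent experiments.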

[4] = system: Human immunodeficiency virus 1; assay: Antiviral activity against R5-tropic HIV1 NL(AD8) infected in human PM1 cells expressing CCR5 assessed as protection from virus-induced cytopathogenicity at < 100 uM; type: functional, organism-based
[5] = system: Human immunodeficiency virus 1; assay: Antiviral activity against R5-tropic HIV1 NL(AD8) infected in human PM1 cells expressing CCR5 assessed as protection from virus-induced cytopathogenicity; type: functional, organism-based; details: Human immunodeficiency virus 1, NL(AD8)

Sequence of C-X-C chemokine receptor type 4 (Homo sapiens) (P61073 whole entry): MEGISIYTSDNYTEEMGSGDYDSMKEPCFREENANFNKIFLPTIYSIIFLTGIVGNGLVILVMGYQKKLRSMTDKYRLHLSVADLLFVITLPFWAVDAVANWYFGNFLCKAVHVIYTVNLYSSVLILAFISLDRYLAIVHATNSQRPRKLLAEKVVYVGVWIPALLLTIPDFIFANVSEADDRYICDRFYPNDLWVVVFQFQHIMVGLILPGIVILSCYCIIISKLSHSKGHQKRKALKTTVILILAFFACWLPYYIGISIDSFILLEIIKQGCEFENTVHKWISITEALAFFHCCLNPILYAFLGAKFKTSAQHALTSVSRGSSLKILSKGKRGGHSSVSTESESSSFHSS

SMILES | inhibition [1] | CC50 [2] | EC50 [3] | Activity [4] | EC50 [5]
C[C@@H](NC(=O)[C@H](CCCNC(=N)N)NC(=O)c1ccc(CN(CCc2ccccn2)C(=O)c2ccc(F)cc2)cc1)c1cccc2ccccc12 | 6% | 41 µM | > 20 µM |  | 
C[C@H](NC(=O)[C@H](CCCNC(=N)N)NC(=O)c1ccc(CN(Cc2ccncc2)Cc2ccc(F)cc2)cc1)c1cccc2ccccc12 | 16% | 44 µM | 8 µM | inactive | 
Cc1cn([C@H]2C[C@H](N=[N+]=[N-])[C@@H](CO)O2)c(=O)[nH]c1=O [ZIDOVUDINE] |  | 100 µM | 0.058 µM |  | 
C[C@H](NC(=O)[C@H](CCCNC(=N)N)NC(=O)c1ccc(CN(CCc2ccccn2)Cc2ccc(F)cc2)cc1)c1cccc2ccccc12 | 25% | 24 µM | > 20 µM |  | 
C[C@H](NC(=O)[C@H](CCCNC(=N)N)NC(=O)c1ccc(CN(CCc2ccc(F)cc2)Cc2ccccn2)cc1)c1cccc2ccccc12 | 16% | 9.9 µM | > 4 µM |  | 
C[C@@H](NC(=O)[C@H](CCCNC(=N)N)NC(=O)c1ccc(CNC(=O)c2ccc(C(F)(F)F)cc2)cc1)c1cccc2ccccc12 |  | 66 µM | 7.4 µM |  | 
C[C@H](NC(=O)[C@H](CCCNC(=N)N)NC(=O)c1ccc(CNCc2ccccn2)cc1)c1cccc2ccccc12 | 100% | 80 µM | 0.33 µM |  | 
C[C@@H](NC(=O)[C@H](CCCNC(=N)N)NC(=O)c1ccc(CN(CCc2ccc(F)cc2)CCc2cccnc2)cc1)c1cccc2ccccc12 | 69% | 11 µM | > 11 µM | inactive | 
C[C@@H](NC(=O)[C@H](CCCNC(=N)N)NC(=O)c1ccc(CN(Cc2cccnc2)C(=O)c2ccc(F)cc2)cc1)c1cccc2ccccc12 | 11% | 45 µM | > 20 µM |  | 
COC[C@@H](c1ccc(C(F)(F)F)cc1)N1CCN(C2(C)CCN(C(=O)c3c(C)ncnc3C)CC2)C[C@@H]1C [VICRIVIROC] |  |  |  |  | 55 nM
C[C@H](NC(=O)[C@H](CCCNC(=N)N)NC(=O)c1ccc(CN(CCc2ccc(F)cc2)Cc2ccncc2)cc1)c1cccc2ccccc12 | 26% |  |  |  | 
C[C@H](NC(=O)[C@H](CCCNC(=N)N)NC(=O)c1ccc(CN(CCc2ccncc2)C(=O)c2ccc(F)cc2)cc1)c1cccc2ccccc12 | 25% | 47 µM | > 20 µM |  | 
C[C@@H](NC(=O)[C@H](CCCNC(=N)N)NC(=O)c1ccc(CN(CCc2ccc(F)cc2)Cc2ccncc2)cc1)c1cccc2ccccc12 | 44% |  |  |  | 
C[C@@H](NC(=O)[C@H](CCCNC(=N)N)NC(=O)c1ccc(CN(CCc2ccc(F)cc2)Cc2cccnc2)cc1)c1cccc2ccccc12 | 79% | 47 µM | 11 µM | inactive | 
C[C@@H](NC(=O)[C@H](CCCNC(=N)N)NC(=O)c1ccc(CN(CCc2ccncc2)CCc2ccc(F)cc2)cc1)c1cccc2ccccc12 | 0% |  |  |  | 
C[C@H](NC(=O)[C@H](CCCNC(=N)N)NC(=O)c1ccc(CN(CCc2ccccn2)C(=O)c2ccc(F)cc2)cc1)c1cccc2ccccc12 | 0% | 43 µM | > 20 µM |  | 
C[C@H](NC(=O)[C@H](CCCNC(=N)N)NC(=O)c1ccc(CN(Cc2ccc(F)cc2)Cc2cccnc2)cc1)c1cccc2ccccc12 | 27% | 41 µM | > 20 µM |  | 
C[C@@H](NC(=O)[C@H](CCCNC(=N)N)NC(=O)c1ccc(CN(Cc2ccc(F)cc2)Cc2ccccn2)cc1)c1cccc2ccccc12 | 0% | 35 µM | > 20 µM |  | 
C[C@H](NC(=O)[C@H](CCCNC(=N)N)NC(=O)c1ccc(CN(CCc2cccnc2)C(=O)c2ccc(F)cc2)cc1)c1cccc2ccccc12 | 32% |  |  |  | 
C[C@@H](NC(=O)[C@H](CCCNC(=N)N)NC(=O)c1ccc(CN(CCc2ccncc2)Cc2ccc(F)cc2)cc1)c1cccc2ccccc12 | 16% |  |  |  | 
C[C@@H](NC(=O)[C@H](CCCNC(=N)N)NC(=O)c1ccc(CN(CCc2ccc(F)cc2)Cc2ccccn2)cc1)c1cccc2ccccc12 | 15% |  |  |  | 

SMILES | inhibition [1] | CC50 [2] | EC50 [3] | Activity [4] | EC50 [5]
C[C@@H](NC(=O)[C@H](CCCNC(=N)N)NC(=O)c1ccc(CN(CCc2cccnc2)Cc2ccc(F)cc2)cc1)c1cccc2ccccc12 | 24% |  |  |  | 
C[C@H](NC(=O)[C@H](CCCNC(=N)N)NC(=O)c1ccc(CN(CCc2cccnc2)Cc2ccc(F)cc2)cc1)c1cccc2ccccc12 | 60% | 65 µM | 13 µM | inactive | 
C[C@@H](NC(=O)[C@H](CCCNC(=N)N)NC(=O)c1ccc(CN(Cc2ccc(F)cc2)Cc2cccnc2)cc1)c1cccc2ccccc12 | 6% | 37 µM | > 20 µM |  | 
C[C@@H](NC(=O)[C@H](CCCNC(=N)N)NC(=O)c1ccc(CN(CCc2ccc(F)cc2)CCc2ccccn2)cc1)c1cccc2ccccc12 | 13% | 27 µM | > 20 µM |  | 
C[C@H](NC(=O)[C@H](CCCNC(=N)N)NC(=O)c1ccc(CN(Cc2ccncc2)C(=O)c2ccc(F)cc2)cc1)c1cccc2ccccc12 | 13% | 51 µM | > 20 µM |  | 
C[C@H](NC(=O)[C@H](CCCNC(=N)N)NC(=O)c1ccc(CN(Cc2cccnc2)C(=O)c2ccc(F)cc2)cc1)c1cccc2ccccc12 | 14% | 57 µM | > 20 µM |  | 
N=C(N)NCCC[C@@H]1NC(=O)[C@H](CCCNC(=N)N)NC(=O)[C@@H](Cc2ccc(O)cc2)NC(=O)CNC(=O)[C@H](Cc2ccc3ccccc3c2)NC1=O | 100% | > 10 µM |  |  | 
C[C@H](NC(=O)[C@H](CCCNC(=N)N)NC(=O)c1ccc(CN(CCc2ccc(F)cc2)Cc2cccnc2)cc1)c1cccc2ccccc12 | 36% |  |  |  | 
C[C@@H](NC(=O)[C@H](CCCNC(=N)N)NC(=O)c1ccc(CN(CCc2ccncc2)C(=O)c2ccc(F)cc2)cc1)c1cccc2ccccc12 | 12% |  |  |  | 
C[C@H](NC(=O)[C@H](CCCNC(=N)N)NC(=O)c1ccc(CN(CCc2ccc(F)cc2)CCc2cccnc2)cc1)c1cccc2ccccc12 | 35% |  |  |  | 
C[C@H](NC(=O)[C@H](CCCNC(=N)N)NC(=O)c1ccc(CN(CCc2ccc(F)cc2)CCc2ccccn2)cc1)c1cccc2ccccc12 | 23% | 13 µM | > 4 µM |  | 
C[C@H](NC(=O)[C@H](CCCNC(=N)N)NC(=O)c1ccc(CN(CCc2ccncc2)CCc2ccc(F)cc2)cc1)c1cccc2ccccc12 | 51% |  |  |  | 
C[C@@H](NC(=O)[C@H](CCCNC(=N)N)NC(=O)c1ccc(CN(CCc2ccccn2)Cc2ccc(F)cc2)cc1)c1cccc2ccccc12 | 4% | 23 µM | > 4 µM |  | 
C[C@H](NC(=O)[C@H](CCCNC(=N)N)NC(=O)c1ccc(CN(CCc2ccncc2)Cc2ccc(F)cc2)cc1)c1cccc2ccccc12 | 20% | 44 µM | 10 µM | inactive | 
C[C@@H](NC(=O)[C@H](CCCNC(=N)N)NC(=O)c1ccc(CN(Cc2ccncc2)Cc2ccc(F)cc2)cc1)c1cccc2ccccc12 | 12% | 39 µM | > 20 µM |  | 
C[C@@H](NC(=O)[C@H](CCCNC(=N)N)NC(=O)c1ccc(CN(Cc2ccncc2)C(=O)c2ccc(F)cc2)cc1)c1cccc2ccccc12 | 6% | 45 µM | > 20 µM |  | 
C[C@H](NC(=O)[C@H](CCCNC(=N)N)NC(=O)c1ccc(CN(Cc2ccccn2)C(=O)c2ccc(F)cc2)cc1)c1cccc2ccccc12 | 36% | 37 µM | > 20 µM |  | 
C[C@H](NC(=O)[C@H](CCCNC(=N)N)NC(=O)c1ccc(CN(Cc2ccc(F)cc2)Cc2ccccn2)cc1)c1cccc2ccccc12 | 30% | 11 µM | > 4 µM |  | 
C[C@@H](NC(=O)[C@H](CCCNC(=N)N)NC(=O)c1ccc(CN(CCc2cccnc2)C(=O)c2ccc(F)cc2)cc1)c1cccc2ccccc12 | 22% |  |  |  | 
C[C@@H](NC(=O)[C@H](CCCNC(=N)N)NC(=O)c1ccc(CN(Cc2ccccn2)C(=O)c2ccc(F)cc2)cc1)c1cccc2ccccc12 | 3% | 38 µM | > 20 µM |  | 
